Test results from ChEMBL document CHEMBL1143585, “Synthesis of some cryptolepine analogues, assessment of their antimalarial and cytotoxic activities, and consideration of their antimalarial mode of action” (J Med Chem, 2005).

Tests used:
Plasmodium falciparum [1] = experiment: In vitro antiplasmodial activity for Plasmodium falciparum; format: functional, organism-based; details: Plasmodium falciparum
Procedure, shortened: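 P. falciparum K1 ring-stage cultures in human A+ erythrocytes (RPMI 1640, A+ serum, glucose), at 2.5% hematocrit and 1% parasitemia. Two-fold serial dilutions in duplicate, final DMSO ≤0.5%. Incubated 48 h at 37 °C under 93% N2/3% O2/4% CO2. Growth read as parasite lactate dehydrogenase activity (APAD/NBT, 550 nm). IC50 by linear regression; at least three separate determinations.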

Mus musculus [2] = experiment: In vivo antimalarial activity of compound against Plasmodium berghei in mice (Mus musculus) at dose of 20 mg/kg treated for 4 days; c = toxic after 2nd dose; format: functional, organism-based; parameters: dose 20 mg/kg
MAC15A [3] = experiment: Cytotoxicity against MAC15A mouse adenocarcinomas of the colon cells; format: functional, cell-based; details: Mus musculus, MAC15A
Procedure, shortened: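 MTT assay. MAC15A cells were seeded at 2 × 10^3 per well and attached overnight at 37 °C, 5% CO2. Drugs were dissolved in DMSO and diluted in medium (max 0.1% DMSO), eight wells per concentration, 96 h exposure. MTT (0.5 mg/mL) was then added for 24 h. Formazan was dissolved in DMSO and read at 550 nm. Survival is relative to vehicle control; IC50 from triplicate experiments.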

Mus musculus [4] = species: Mus musculus; experiment: Mean survival time taken as number of days before illness due to Plasmodium berghei in […] mice (Mus musculus); c=toxic after the 2nd dose; format: functional, organism-based
Mus musculus [5] = experiment: In vivo antimalarial activity of compound against Plasmodium berghei was determined as suppression of parasitaemia in mice (Mus musculus) at 20 mg/kg treated for 4 days; c=toxic after the 2nd dose; format: functional, organism-based; parameters: dose 20 mg/kg
Mus musculus [6] = experiment: Mean survival time taken as number of days before illness due to Plasmodium berghei when mice (Mus musculus) treated with 20 mg/kg dose for 4 days; c=toxic after the 2nd dose; format: functional, organism-based; parameters: dose 20 mg/kg
MAC15A [7] = experiment: Ratio of cytotoxic to that of antiplasmodial activity was determined; format: functional, Mus musculus
Mus musculus [8] = species: Mus musculus; experiment: Mean survival time taken as number of days before illness due to Plasmodium berghei in untreated mice (Mus musculus); format: functional
Procedure, shortened: (§1)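 Peters' 4-day suppressive test in female BALB/c mice (18-20 g), five per group. Each mouse got 1 × 10^7 P. berghei ANKA-infected erythrocytes iv. Drug was given ip in 0.2 mL daily for 4 consecutive days. Survival time was the number of days before signs of malaria illness, compared with untreated infected controls.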

Mus musculus [9] = experiment: Mean survival time taken as number of days before illness due to Plasmodium berghei when mice (Mus musculus) treated with 25 mg/kg dose for 4 days; format: functional; procedure, shortened: as §1
Mus musculus [10] = experiment: In vivo antimalarial activity of compound against Plasmodium berghei in mice (Mus musculus) at dose of 25 mg/kg treated for 4 days; format: functional
Procedure, shortened: (§2)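 Peters 4-day suppressive test in female BALB/c mice (18–20 g), five per group. Mice were infected iv with 1 × 10^7 P. berghei ANKA-infected erythrocytes. Drug was given ip daily for four consecutive days. Blood smears were taken on day 5, and % parasitemia suppression was calculated against untreated infected controls. Survival was recorded as days until signs of malaria illness.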

Mus musculus [11] = experiment: In vivo antimalarial activity of compound against Plasmodium berghei was determined as suppression of parasitemia in mice (Mus musculus) at 25 mg/kg treated for 4 days; format: functional; procedure, shortened: as §2
[12] = molecular target: T1, Histidine-rich protein PFHRP-II (Plasmodium falciparum) (UniProt P05227); experiment: Antiplasmodial activity as IC50 against Beta-hematin formation; format: functional
T1 sequence (whole entry): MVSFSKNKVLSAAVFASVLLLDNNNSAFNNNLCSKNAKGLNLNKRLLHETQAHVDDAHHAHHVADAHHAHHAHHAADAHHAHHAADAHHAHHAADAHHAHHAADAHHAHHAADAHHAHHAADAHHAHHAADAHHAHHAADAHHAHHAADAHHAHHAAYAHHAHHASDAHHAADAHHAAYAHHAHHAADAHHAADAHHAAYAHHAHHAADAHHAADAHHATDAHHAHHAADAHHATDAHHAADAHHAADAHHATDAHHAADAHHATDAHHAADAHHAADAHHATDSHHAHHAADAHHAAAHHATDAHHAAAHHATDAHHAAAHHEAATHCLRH
Procedure, shortened: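 β-Hematin inhibition (BHIA) assay: hemin (0.4 µmol/well) in DMSO with compound at 0.25–2 (or 4) molar equivalents to hemin, in triplicate. Final DMSO was 25%. Formation started with 8 M acetate buffer pH 5.0, then 37 °C for 18 h. The centrifuged pellet was dissolved in 0.1 M NaOH and read at 405 nm. BHIA50 is the drug equivalents relative to hemin giving 50% inhibition.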

Plasmodium falciparum [13] = experiment: Normalized IC50 as product of antiplasmodial IC50 and vacuolar accumulation IC50; format: functional, organism-based
Plasmodium falciparum [14] = experiment: […] accumulation into acidic parasitic food vacuole at pH=5.5; format: functional
[15] = Ionization constant for the compound; format: physicochemical
Plasmodium falciparum [16] = experiment: […] accumulation into acidic parasitic food vacuole (pH=5.5) relative to Cryptolepine; format: functional
Procedure, shortened: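 Calculated from each compound's spectrophotometric pKa via a pH-trapping equation, assuming food-vacuole pH 5.5 and external pH 7.4. The result is expressed relative to cryptolepine's ratio. pKa came from UV spectra (0.05 mg mL-1) in at least seven buffers of pH 5.8–13.0, plus 0.1 M NaOH and 0.1 M HCl. pKa was taken as the midpoint of the λmax absorbance plot. Two experiments per compound.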

Mus musculus [17] = experiment: Mean survival time taken as number of days before illness due to Plasmodium berghei when mice (Mus musculus) treated with 6.25 mg/kg dose for 4 days; format: functional; procedure, shortened: as §1
Mus musculus [18] = experiment: In vivo antimalarial activity of compound against Plasmodium berghei was determined as suppression of parasitemia in mice (Mus musculus) at 6.25 mg/kg treated for 4 days; format: functional; procedure, shortened: as §2
Mus musculus [19] = experiment: In vivo antimalarial activity of compound against Plasmodium berghei in mice (Mus musculus) at dose of 6.25 mg/kg treated for 4 days; format: functional; procedure, shortened: as §2
Mus musculus [20] = experiment: In vivo antimalarial activity of compound against Plasmodium berghei in mice (Mus musculus) at dose of 12.5 mg/kg treated for 4 days; format: functional; procedure, shortened: as §2
Mus musculus [21] = experiment: In vivo antimalarial activity of compound against Plasmodium berghei in mice (Mus musculus) at dose of 3.125 mg/kg treated for 4 days; format: functional; procedure, shortened: as §2
Mus musculus [22] = experiment: In vivo antimalarial activity of compound against Plasmodium berghei was determined as suppression of parasitemia in mice (Mus musculus) at 3.125 mg/kg treated for 4 days; format: functional; procedure, shortened: as §2
Mus musculus [23] = experiment: Mean survival time taken as number of days before illness due to Plasmodium berghei when mice (Mus musculus) treated with 12.5 mg/kg dose for 4 days; format: functional; procedure, shortened: as §1
Mus musculus [24] = experiment: Mean survival time taken as number of days before illness due to Plasmodium berghei when mice (Mus musculus) treated with 3.125 mg/kg dose for 4 days; format: functional; procedure, shortened: as §1
Mus musculus [25] = experiment: In vivo antimalarial activity of compound against Plasmodium berghei was determined as suppression of parasitemia in mice (Mus musculus) at 12.5 mg/kg treated for 4 days; format: functional; procedure, shortened: as §2

Row | Compound | IC50 (Plasmodium falciparum [1]) | IC50 (MAC15A [3]) | Ratio (MAC15A [7]) | Mean survival time (Mus musculus [8]) | Mean survival time (Mus musculus [9]) | BHIA50 [12] | Vascular accumulation ratio (Plasmodium falciparum [14]) | pKa [15] | also measured
1 | C[n+]1c2ccccc2cc2[n-]c3ccccc3c21.Cl [CRYPTOLEPINE HYDROCHLORIDE] | 440 nM | 3950 nM | 8.98 | – | – | – | – | – | Parasitemia (Mus musculus [2]): Toxic after second dose; Mean survival time (Mus musculus [4]): Toxic after second dose; Suppression of parasitemia (Mus musculus [5]): Toxic after second dose; Mean survival time (Mus musculus [6]): Toxic after second dose
2 | C[n+]1c2cc(Cl)ccc2cc2[nH]c3ccccc3c21.[Cl-] | 448 nM | 1750 nM | 3.9 | – | – | – | – | – | –
3 | Cc1ccc2cc3[nH]c4ccccc4c3[n+](C)c2c1.[Cl-] | 149 nM | 3510 nM | 23.6 | – | – | – | – | – | –
4 | C[n+]1c2ccccc2cc2[nH]c3cc(Cl)ccc3c21.[I-] | – | – | – | 9.6 days | 14 days | – | – | – | –
5 | C[n+]1c2ccc(F)cc2cc2[nH]c3ccc(Br)cc3c21.[Cl-] | 63 nM | 1350 nM | 21.4 | – | – | – | – | – | –
6 | C[n+]1c2ccc(Br)cc2cc2[nH]c3ccc([N+](=O)[O-])cc3c21.[Cl-] | 70 nM | 1030 nM | 14.7 | 6.4 days | 13 days | – | – | – | Parasitemia (Mus musculus [10]): 1.34%; Suppression of parasitemia (Mus musculus [11]): 90.75%
7 | C[n+]1c2ccc(Cl)cc2cc2[nH]c3ccc(Br)cc3c21.[Cl-] | 30 nM | 1730 nM | 57.7 | 11.8 days | 15.4 days | – | – | – | Parasitemia (Mus musculus [10]): 0.97%; Suppression of parasitemia (Mus musculus [11]): 91.85%
8 | C[n+]1c2cc(Cl)c(Cl)cc2cc2[nH]c3ccccc3c21.[Cl-] | 356 nM | 3320 nM | 9.33 | – | – | – | – | – | –
9 | C[n+]1c2ccccc2cc2[nH]c3c([N+](=O)[O-])cccc3c21.[Cl-] | – | – | – | – | – | 0.84 | 78.94 | 9.6 | IC50 (Plasmodium falciparum [13]): 6850 nM
10 | C[n+]1c2ccccc2c(Cl)c2[nH]c3cc(Cl)ccc3c21 | – | – | – | – | – | 0.96 | 37.94 | 7.35 | IC50 (Plasmodium falciparum [13]): 12900 nM
11 | C[n+]1c2ccccc2cc2[nH]c3ccccc3c21.O=S(=O)([O-])O | – | – | – | – | – | 1.64 | 79.43 | 11.8 | –
12 | C[n+]1c2ccc(Br)cc2cc2[nH]c3ccc(Br)cc3c21.[Cl-] | – | – | 123 | 10 days | 15 days | 1.53 | 77.9 | 9.1 | Ratio (Plasmodium falciparum [16]): 0.99; Parasitemia (Mus musculus [10]): 1.24%; Mean survival time (Mus musculus [17]): 11.6 days; Suppression of parasitemia (Mus musculus [18]): 46.7%; Parasitemia (Mus musculus [19]): 7.67%; Parasitemia (Mus musculus [20]): 3.55%; Suppression of parasitemia (Mus musculus [11]): 91.4%; Parasitemia (Mus musculus [21]): 12.1%; Suppression of parasitemia (Mus musculus [22]): 15.9%; Mean survival time (Mus musculus [23]): 11.8 days; Mean survival time (Mus musculus [24]): 10 days; Suppression of parasitemia (Mus musculus [25]): 75.4%
